# Assay results collected from several papers.
# Compare with care: the assays were run in different laboratories.
# Target: Mitogen-activated protein kinase 11 (MAPK11, Homo sapiens, UniProt Q15759)
Structure (SMILES),observed,action,technique,concentration,endpoint,result
Cc1cc(NC(=O)c2cccc(S(F)(F)(F)(F)F)c2)cc(-n2ccn3nc(-c4cccnc4)cc23)c1,cell-free assay,,competition with immobilised ligand,1 µM,remaining binding,98.1%
COc1cc2c(Nc3ccc(Br)cc3F)ncnc2cc1OCC1CCN(C)CC1,cell-free assay,,,0.5 µM,remaining signal,97.1%
CNCc1ccc(-c2cc(-c3nc(-c4ccc(S(=O)(=O)C(C)C)cc4)cnc3N)on2)cc1,enzyme activity,inhibitor,,0.4 µM,inhibition,2%
CS(=O)(=O)Nc1cccc(-c2csc(NC(=O)CSc3nc4nccnc4c(=O)n3CCc3ccccc3)n2)c1,enzyme activity,inhibitor,,10 µM,inhibition,7%
CCCOc1ccc(OC)c(F)c1C(=O)c1ccc(C(=O)N[C@@H]2CNC[C@H]2NC(=O)c2ccc3[nH]ncc3c2)cc1,enzyme activity,inhibitor,,10 µM,remaining activity,96%
CN([C@@H]1CCc2c(CC(=O)O)c3ccccc3n2C1)S(=O)(=O)c1ccc(F)cc1,cell-free assay,,competition with immobilised ligand,1 µM,remaining binding,88%
COc1cccc2c(NCc3ccccc3)nc(-n3c(N)nc4ccccc43)nc12,target engagement in cells,inhibitor,chemoproteomics,20 mM,inhibition,-9.6%
Cn1c2c(Cl)c(Cl)ccc2c2cn[nH]c(=O)c21,thermal stability,,DSF,10 µM,ΔTm,0.1 °C
O=C(NCCCC1CCCCC1)c1ccc(CNC(=O)c2cnn(-c3ccccc3)c2C(F)(F)F)cc1,cell-free assay,,competition with immobilised ligand,0.1 µM,remaining binding,100%
N#CC1c2c([nH]c3c(Cl)c(Cl)ccc23)C(=O)NC12CCCCC2 (racemic),thermal stability,,DSF,10 µM,ΔTm,-0.1 °C
O=C(O)[C@H]1[C@H](Cn2nnc3ccccc3c2=O)CC[C@@H]1C(=O)c1ccc(OCCC2CCOCC2)cc1,cell-free assay,,competition with immobilised ligand,1 µM,remaining binding,78%
Oc1cccc(-c2nc(N3CCOCC3)c3oc4ncccc4c3n2)c1,enzyme activity,inhibitor,,10 µM,remaining activity,100%
CC/C(=N\NC(=O)NCc1cccc(O)c1)c1ccc(O)c(C)c1O,enzyme activity,inhibitor,,0.1 µM,inhibition,0.5%
CCN(CC)c1ccc(C2=NNC(=O)CC2C)cc1[N+](=O)[O-] (stereo not shown),enzyme activity,inhibitor,,10 µM,remaining activity,97%
COc1cc(Nc2cnc(C#N)c(O[C@H](C)CN(C)C)n2)ncc1-c1cnn(C)c1,enzyme activity,inhibitor,radiometric,10 µM,remaining activity,92%
CC(=O)N1CCC(c2ccc(C(=O)NC(=N)N)cc2C(F)(F)F)CC1,cell-free assay,,competition with immobilised ligand,1 µM,remaining binding,88%
CCC1(CC)NC(=O)c2c(c3ccc(Cl)c(Cl)c3n2C)C1C#N (stereo not shown),thermal stability,,DSF,10 µM,ΔTm,0.1 °C
CCC(=O)N[C@@H]1CC[C@H](C(=O)N(C)c2ccc(-c3nc4ccccc4o3)cc2)C1,cell-free assay,,competition with immobilised ligand,1 µM,remaining binding,83%
O=C1Nc2ccc(Cl)cc2C1=Cc1cc(Cl)c(O)c(Cl)c1,cell-free assay,,,0.5 µM,remaining signal,99.2%
COc1cc(/C=C/C(=O)CC(=O)/C=C/c2ccc(O)c(OC)c2)ccc1O,enzyme activity,inhibitor,,1 µM,activity vs control,101%
CO[C@H]1CC[C@H](CNc2ccc(S(=O)(=O)NC(=O)c3ccc(N4CCN(CC5=C(c6ccc(Cl)cc6)CC(C)(C)CC5)CC4)cc3Oc3cnc4[nH]ccc4c3)cc2[N+](=O)[O-])CC1,cell-free assay,,competition with immobilised ligand,1 µM,remaining binding,60%
Cc1ccc(Nc2nccc(N(C)c3ccc4c(C)n(C)nc4c3)n2)cc1S(N)(=O)=O,enzyme activity,inhibitor,,10 µM,inhibition,64%
